Test results from ChEMBL document CHEMBL1122666, “Bile acids with a cyclopropyl-containing side chain. 1. Preparation and properties of 3 alpha, 7 beta-dihydroxy-22,23-methylene-5 beta-cholan-24-oic acid” (J Med Chem, 1984).
Values after ≈ are worked out from the molar mass of the structure shown.

Tests used:
[1] = Compound was evaluated for physico-chemical property of Water solubility (bile acid) at 25 degree C; type: ADME
Method in brief: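 For solubility, solutions were held for 1 month, filtered through 0.22 µm, and methanol was added to prevent crystallization. Dissolved bile acid was quantified enzymatically with 3α-hydroxysteroid dehydrogenase.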

[2] = Compound was evaluated for physico-chemical property of Critical micellar concentration (CMC); type: ADME
Method in brief: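 For the CMC, sodium salt solutions from 0.1 to 100 mmol were adjusted to pH 8.00 with NaOH and rotated for 1 day at room temperature in the dark with excess Azulene or Orange OT dye. After 0.22-µm filtration, absorbance was read at 580 or 490 nm and plotted against bile salt concentration. Values are mean ± SD of five determinations.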

[3] = Compound was evaluated for physico-chemical property of Constant, pKa; type: physicochemical
Rattus norvegicus [4] = organism: Rattus norvegicus; experiment: Compound was evaluated for Bile flow; type: functional
Method in brief: (§1)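 Male Sprague–Dawley rats (300-330 g) were anesthetized with ethyl carbamate and the bile was collected. Bile acids were given i.v. as sodium salts via the femoral vein at 50 mg per animal, five rats per group, and bile was sampled at 15-min intervals. Flow volume and bile acid, cholesterol and phospholipid concentrations were measured by enzymatic assays. Controls were five rats; values are mean ± SD.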

Rattus norvegicus [5] = organism: Rattus norvegicus; experiment: Compound was evaluated for Percent hepatic uptake; type: functional
Method in brief: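 Single-pass isolated perfused rat liver; perfusate Krebs-Ringer bicarbonate pH 7.4 with glucose and 3% w/v fatty-acid-free bovine serum albumin, Evans blue (1 mg/g liver) as flow/recovery marker. 200 μL of 10-µmol/L bile acid injected; outflow collected at 10-s intervals, bile acid measured enzymatically (3α-hydroxysteroid dehydrogenase), Evans blue at 610 nm. Outflow corrected for Evans blue; uptake = 100% − outflow.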

Rattus norvegicus [6] = organism: Rattus norvegicus; experiment: Compound was evaluated for Bile acid secretion; type: functional; method in brief: as §1
Rattus norvegicus [7] = organism: Rattus norvegicus; experiment: Compound was evaluated for Phospholipid secretion; type: functional; method in brief: as §1
Rattus norvegicus [8] = organism: Rattus norvegicus; experiment: Compound was evaluated for Cholesterol secretion; type: functional; method in brief: as §1
[9] = biological target: Serum albumin (Homo sapiens) (UniProt P02768); experiment: Compound was evaluated for Albumin affinity constant

Row | Compound | solubility [1] | CMC [2] | pKa [3] | Bile flow (Rattus norvegicus [4]) | Intake (Rattus norvegicus [5]) | Secretion (Rattus norvegicus [6]) | Secretion (Rattus norvegicus [7]) | Secretion (Rattus norvegicus [8]) | Affinity constant [9]
1 | CC(C1CC1C(=O)O)C1CC[C@H]2[C@@H]3[C@@H](O)CC4C[C@H](O)CCC4(C)[C@H]3CCC12C (some centres not stated) | 11.8 µM (≈ 4.77 µg/mL) | 15.5 mM | 5.01 | 1.68 mL/h | 46% | 97 µM/h/kg | 9.5 µM/h/kg | 2.7 µM/h/kg | 68000 l M-1
2 | C[C@H](CCC(=O)O)[C@H]1CC[C@H]2[C@@H]3[C@@H](O)C[C@@H]4C[C@H](O)CC[C@]4(C)[C@H]3CC[C@]12C [URSODIOL] | 9 µM (≈ 3.53 µg/mL) | 19 mM | 5.08 | 1.08 mL/h | 50% | 98 µM/h/kg | 6.47 µM/h/kg | 2.12 µM/h/kg | –
